The values below come from article PMC3128789 (Nuclear medicine and biology, 2011).

Where two headings read alike, the source gives them in different places.

One series deals with hexokinase. The note with it: cited from earlier work.
For series [1] the following is noted: by 5 h; cited from earlier work.
A further series has as its system glucose dehydrogenase. The note with it: enzyme derived from rat liver; cited from earlier work.
Series [2] is described as follows: Urinary excretion of radioactivity. The class given is in vivo, Sprague-Dawley rats. The note with it: by 24 h, 3H radioactivity. In a few lines: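 Rats under isoflurane received 74 kBq (2 μCi) [1-³H]6FDG by tail vein and were handled as in the ¹⁸F study: recovery in a metabolic cage for the later time points. Urine radioactivity was counted directly and expressed as a percentage of injected radioactivity at 1, 6 and 24 h.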

The nature of series [3]: HPLC quantification of neutral radioactivity. The class given is in vivo, Sprague-Dawley rats.
The format of series [4] is in vivo, Sprague-Dawley rats. The note with it: 1 h biodistribution time.
Series [5] is classed as in vivo, Sprague-Dawley rats.
The format of series [6] is in vivo, Sprague-Dawley rats. The note with it: average of all tissues, 1 h after i.v. injection.
The format of series [7] is in vivo, Sprague-Dawley rats. The note with it: liver. In a few lines:
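Rats under 2% isoflurane in oxygen received the tracer by tail vein: about 37 MBq (1 mCi) for the 1 h point and 370 MBq (10 mCi) for 6 h. Tissues were homogenised in 8 mL/g ice-cold ethanol:PBS:water (65:10:25) and spun 15 min at 23,500 × g, 4 °C. The methanol-water extract was dried, taken up in water and run on formate-form AG 1-X8 anion exchange, eluting with water then formic acid. Columns were counted afterwards.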

The conditions of series [8]: intact rats, without phlorizin (SGLT inhibitor) pre-treatment; cited from earlier work.

For the compound `CO[C@@H]([C@H](O)[C@H](O)CO)[C@@H](O)C=O` [3OMG, 3-O-methyl-glucose, reference compound], the “phosphorylation by hexokinase in vitro” value with hexokinase is listed as “can be phosphorylated”. For the same compound, the urinary excretion in [1] is given as 50%.
As to `C[C@@H](O)[C@@H](O)[C@H](O)[C@@H](O)C=O` [6-deoxy-D-glucose], the “activity of glucose dehydrogenase on substrate” value (from here on “activity … on substrate”) in the series on glucose dehydrogenase is “same activity”.
Turning to `O=C[C@H](O)[C@@H](O)[C@H](O)[C@H](O)CF` [6FDG, 6-fluoro-6-deoxy-D-glucose], the “phosphorylation by hexokinase in vitro” value in the series with hexokinase (preliminary evaluation) is on record as “lack of its phosphorylation”. For the same compound, the “activity … on substrate” value in the series with glucose dehydrogenase is listed as “same activity”. Further, the “urinary excretion of radioactivity, percentage of injected radioactivity” value in [2] is “less than 8%”.
Regarding `OC[C@H]1OC(O)[C@H](O)[C@@H](O)[C@@H]1O` (stereo partly drawn) [D-glucose], in the series with glucose dehydrogenase, the “activity … on substrate” value is listed as “same activity”.
As for `[3H]C1(O)O[C@H](CF)[C@@H](O)[C@H](O)[C@H]1O` (stereo partly shown) [[1-^3H]6FDG], the “percentage of radioactivity eluting as [1-3H]6FDG (HPLC)” value in series [3] (blood, 6 h) was more than 99%. In addition, the “percentage of radioactivity eluting as 6FDG (HPLC)” value in series [3] (heart, 1 h (lowest tissue)) is reported as 90%; in [3] (heart, 6 h (lowest tissue)), 69%; in series [3] (skeletal muscle, 24 h (lowest tissue)), 65%. Further, the “percentage of radioactivity eluting as [1-3H]6FDS (HPLC)” value worked out at 28% in series [3] (heart, 6 h (highest tissue)) and 31% in series [3] (skeletal muscle, 24 h (highest tissue)). Besides, in [4], the “percentage of 3H radioactivity eluting with water, cation exchange column” value is recorded as approximately 100%. Moreover, the blood radioactivity result in [5] (24 h after i.v. injection) was “negligible”. Moreover, the “percentage of 3H radioactivity eluting with water, anion exchange column” value in series [5] (average across tissues, 1 h) was 101%; in series [5] (average across tissues, 24 h), 95%; in series [5] (individual tissues, 1 h), not below 90%.
With `O=C[C@H](O)[C@@H](O)[C@H](O)[C@H](O)C[18F]` [[^18F]6FDG, [^18F]6-fluoro-6-deoxy-D-glucose], the “percentage of homogenate 18F radioactivity in the methanol-water layer (extraction)” value in series [6] was 95.6 ± 2.6%. The results for the “percentage of 18F radioactivity remaining bound to the anion exchange column” value in series [7] (1 h) and in series [7] (6 h) were 1% and 5%, respectively. Moreover, the “urinary excretion of [18F]6FDG” value in series [8] is on record as “little urinary excretion”.
